T cruzi inh: blocks replication of Trypanosoma cruzi | 300,000 compounds, 1.4% hits | inhibition, % (test concentration not listed) | T. cruzi beta-gal in NIH3T3, luminescence, 90 h | AID 1885;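 active = mean inhibition across valid replicates above about 55%, limit read from the data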;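 also: signal also drops with host cell toxicity which is not excluded here; higher percent means less beta-gal luminescence so fewer parasites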
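compound dosing = single 50 nL compound addition per well in DMSO | material = NIH/3T3 host cells with β-galactosidase reporter T. cruzi | input = 5,000 host fibroblasts per well | timing = ≥90 h infection period, 3 h prior cell attachment | read-out basis = percent inhibition of parasite-derived β-gal signal | detection = GalScreen β-gal luminescence, detergent lysis, 60 min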
Beta cell apopt: beta cell apoptosis inhibition; INS-1E cytokine-induced death, ATP luminescence, 48 h; percent of positive-control rescue, neutral wells zero; protection from apoptosis, % (test concentration not listed); 300,000 compounds, 0.8% hits; AID 435005;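 active = Every replicate reaches about 75%, or at least half do and their mean reaches it too, limit read from the data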;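 also: higher means more ATP so stronger rescue from cytokine killing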
UPR CHOP act: activators of apoptotic arm of unfolded protein response (CHOP) | CHO-CHOP luciferase reporter, UPR activation, luminescence; percent of tunicamycin response over DMSO baseline | activation, % at 10 µM | 330,000 compounds, 0.34% hits | AID 449763;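 active = at 10 µM dose, activation of 40% or more, normalized to positive control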
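Material: CHO-CHOP cells, stable luciferase reporter of PERK-eIF2a-CHOP signalling; quantity: 500 reporter cells seeded per well; buffer or medium: F12 medium containing 10% fetal bovine serum; compound: one dose, 10 µM in 0.5% DMSO; incubation: 6 h compound treatment, 37 °C; measured by: Steady-Glo luciferase luminescence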
XBP1 UPR activ: adaptive UPR (XBP1) activation | CHO-XBP1 luciferase reporter, IRE1-XBP1 UPR activation, luminescence; percent of tunicamycin response, DMSO as zero | activation, % at 20 µM | 330,000 compounds, 0.33% hits | AID 463104;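 active = versus positive control, 20 µM dose yields 30% or more activation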
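Signal: luciferase luminescence; Assay system: CHO-XBP1 luciferase reporter cells; Amount: one thousand reporter cells per well; Dosing: 20 µM single concentration, DMSO 1%; Benchmarks: high control tunicamycin 10 µg/mL final, low control DMSO vehicle only; Schedule: 6 h compound exposure at 37 °C, 5% CO2; Evaluation: percent activation relative to tunicamycin reference.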
CSC inhib: cancer stem cell inhibition; AID 2717; cancer stem cell-like cells viability, luminescence; inhibition, % at 7.5 µM; 300,000 compounds, 1.1% hits; in the data active = inhibition above about 75%; tested in HMLE shEcad cells
Mdm2-MdmX inh: disrupts the human Mdm2-MdmX interaction; SaOS-2 split-luciferase Mdm2/MdmX complementation, luminescence; inhibition, % at 8 µM; 330,000 compounds, 3% hits; AID 485346;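 active = inhibition of at least 50% at 8 µM in the primary screen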
Target sequence (O15151 whole entry, looked up): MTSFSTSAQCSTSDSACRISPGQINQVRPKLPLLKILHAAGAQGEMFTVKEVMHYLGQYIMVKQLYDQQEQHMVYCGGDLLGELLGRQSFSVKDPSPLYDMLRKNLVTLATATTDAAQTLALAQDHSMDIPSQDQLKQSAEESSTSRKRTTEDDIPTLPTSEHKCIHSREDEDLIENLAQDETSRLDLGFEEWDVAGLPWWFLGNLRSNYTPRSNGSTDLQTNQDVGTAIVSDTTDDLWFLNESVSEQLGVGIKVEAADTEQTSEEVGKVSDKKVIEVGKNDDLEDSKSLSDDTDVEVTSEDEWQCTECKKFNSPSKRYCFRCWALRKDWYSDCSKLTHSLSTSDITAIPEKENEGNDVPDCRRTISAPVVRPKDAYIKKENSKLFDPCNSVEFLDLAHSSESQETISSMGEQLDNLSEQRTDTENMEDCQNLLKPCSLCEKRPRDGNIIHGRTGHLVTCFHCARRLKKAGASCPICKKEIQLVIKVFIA
Target sequence (Q00987 whole entry, looked up): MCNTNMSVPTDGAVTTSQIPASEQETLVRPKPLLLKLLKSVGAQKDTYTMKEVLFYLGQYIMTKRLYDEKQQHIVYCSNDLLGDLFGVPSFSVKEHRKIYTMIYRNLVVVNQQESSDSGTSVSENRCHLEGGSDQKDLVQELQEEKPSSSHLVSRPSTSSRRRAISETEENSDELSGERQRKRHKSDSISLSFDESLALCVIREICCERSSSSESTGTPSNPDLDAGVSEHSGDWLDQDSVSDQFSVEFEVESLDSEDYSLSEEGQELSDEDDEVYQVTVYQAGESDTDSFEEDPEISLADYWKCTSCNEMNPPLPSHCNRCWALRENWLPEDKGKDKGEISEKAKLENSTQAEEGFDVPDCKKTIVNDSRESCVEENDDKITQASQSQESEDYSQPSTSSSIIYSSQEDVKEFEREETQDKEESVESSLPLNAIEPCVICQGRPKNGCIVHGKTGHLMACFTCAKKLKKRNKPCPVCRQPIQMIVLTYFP
Hits are given with their value; 0 = inactive; - = not tested or not shown. A selection: hits, their analogues and other compounds. The true share with any hit is near 5%.

SMILES	T cruzi inh	Beta cell apopt	UPR CHOP act	XBP1 UPR activ	CSC inhib	Mdm2-MdmX inh
Cc1ccc2nc(C)c(CN3CCN(c4ccc([N+](=O)[O-])cc4Cl)CC3)n2c1	0	104	0	0	0	0
CCN(CC)CCNCc1cc(Cl)c(OCC(=O)Nc2ccccc2)c(OC)c1	0	0	0	0	0	0
Cc1ccccc1OCCn1cc(/C=C(\C#N)C(=O)NCc2ccco2)c2ccccc21	0	0	0	0	0	0
Cc1ccc(OCCOCCN2CCCC2)c(Br)c1	56.7	0	0	0	0	0
Cc1sc2ncnc(NCC(O)c3ccccc3)c2c1C (centres undefined)	0	87.5	0	0	0	0
CSCc1cc(N(C)c2ccccc2)nc(-c2ccccn2)n1	60	0	0	0	0	0
COc1ccc(C(=O)Nc2ccc3nc(N4CCN(C)CC4)cc(C)c3c2)c(OC)c1	0	0	0	0	0	0
S=C(Nc1ccc(Nc2ccccc2)cc1)Nc1ccccn1	0	86.2	0	0	0	0
COc1ccc(CCNC(=O)CN(c2ccc(OC)c(OC)c2)S(=O)(=O)c2ccc(C)cc2)cc1	0	0	0	0	-	0
COc1cccc(C(=O)N2CCN(C(=O)C3CC3)CC2)c1	0	-	0	0	-	0
CCCCCCSc1cccc(-c2nc3ccc(C)cn3c2NC2CCCCC2)c1	0	0	0	0	0	0
CCCCCCCCCCCCN1[C@@H](CC(=O)O)c2cc(C(F)(F)F)ccc2S1(=O)=O	0	0	0	0	104	0
Cc1oc2cc3oc(=O)c(CCC(=O)N[C@H](C(=O)O)C(C)C)c(C)c3cc2c1C	0	0	0	0	0	0
COC(=O)/C(=C\c1ccc(O)cc1)c1nc2ccccc2[nH]1	0	0	0	0	0	0
O=C(NC12CC3CC(CC(C3)C1)C2)c1ccc(-c2cccc(Cl)c2)o1	0	0	0	0	95	0
C/C(=N\Nc1cccc(Cl)c1)c1ccncc1	59.3	0	0	0	0	0
CN(C)c1cc(C(F)(F)F)nc(-c2ccccn2)n1	0	0	0	0	0	0
Cc1cccn2c(/C=N/OCc3cccc(F)c3)c(-c3ccc(Cl)cc3)nc12	0	0	0	0	84.9	0
Cc1cc(N2C(=O)C(O)=C(C(=O)c3ccco3)C2c2ccccc2F)no1 (centres undefined)	0	0	0	0	0	0
Cc1ccc(SCCOCCN2CCc3ccccc3C2)cc1	60.5	0	0	0	0	0
Cc1ccc2c(c1)c1c(n2CC(O)Cn2c(C)nc3ccccc32)C(=O)CCC1 (centres undefined)	0	-	0	0	0	0
COc1cc(-c2nc3ccc4ccccc4c3c3c2CCC3)ccc1O	0	0	0	0	78	0
CCOC(=O)/C=C1\NC2(CCCCC2)Cc2cc(OC)c(OC)cc21	59.8	0	0	0	0	0
COc1ccccc1CNc1ccc(N2CCCCC2)cc1	65.0	0	0	0	0	0
O=[N+]([O-])c1cccc(C2NCC(c3ccccc3Cl)c3c2[nH]c2ccccc32)c1 (centres undefined)	0	0	0	0	130.5	0
SMILES	T cruzi inh	Beta cell apopt	UPR CHOP act	XBP1 UPR activ	CSC inhib	Mdm2-MdmX inh
O=C(Cc1cccs1)N/N=C/c1ccccc1	0	0	0	0	0	0
CC12CCC(=O)N1C(C(=O)Nc1nc3ccc(Cl)cc3s1)CS2 (centres undefined)	0	0	0	0	0	0
Cn1c(CCNC(=O)c2ccccc2F)nnc1SCC(=O)Nc1nncs1	0	0	0	0	0	0
O=C(c1cnn2c1NC(c1ccc(Br)cc1)CC2C(F)(F)F)N1CCN2CCCC2C1 (centres undefined)	0	0	0	0	80	0
CCCOc1ccc(OCCOCCN2CCc3ccccc3C2)cc1	71	0	0	0	0	0
Cc1cccc(C(=O)Oc2ccccc2/C=N/NC(=O)c2ccc(NC(=O)C(C)(C)C)cc2)c1	0	0	0	0	0	0
Cc1cc(O)c(Oc2cc(C)cc(O)c2O)c(O)c1	0	0	0	0	79.7	0
CCOc1ccc(S(=O)(=O)NC(C)(C)C)cc1-c1nc2c(C(C)(C)C)nn(C)c2c(=O)[nH]1	67	-	0	0	-	0
CC(=O)N1CCN(c2ccc(NC(=O)c3ccccc3C)cc2)CC1	0	-	0	0	0	0
Cc1cccc(OCC(=O)NNc2c3ccccc3nc3ccccc23)c1	0	0	0	0	0	0
O=C(Nc1cc(Sc2nc3ccccc3s2)cc([N+](=O)[O-])c1)c1ccccc1F	65	0	0	0	0	0
CC(C)(C)C(=O)Nc1ccc(C(=O)N/N=C/c2ccccc2OC(=O)c2ccc(Cl)cc2)cc1	0	103	0	0	0	0
Cc1sc(N/N=C/C=C/c2ccccc2)nc1-c1ccccc1	55	0	0	0	0	0
Cc1cc2sc(NC(=O)c3ccco3)nc2cc1Cl	0	0	0	0	0	0
CC(=O)Cc1cc(O)c2ccccc2c1OC(=O)c1ccc(Br)cc1	0	108.0	0	0	0	0
COc1ccc(-c2cc([C@H]3[C@@H]4C=CCC[C@@]4(C)C(=O)N3Cc3ccccc3)ccc2F)cc1OC	0	0	0	0	91.1	0
COc1cc(CNn2c(C)n[nH]c2=S)cc(Br)c1OCc1ccc(F)cc1	0	-	0	0	0	0
O=C(CCCc1nc(-c2ccc(Cl)cc2)no1)NC1CCCC1	0	106.9	0	0	0	0
COc1ccc(-c2sc3ccccc3c2/C=C/c2ccncc2)cc1	-	0	0	0	102	0
O=[N+]([O-])c1cc(-c2nc(-c3ccncc3)no2)cc([N+](=O)[O-])c1	0	0	0	0	-	0
COc1ccccc1C(=O)Nc1ccnn1C1CCN(Cc2ccccc2OCCO)CC1	0	-	0	0	0	0
O=C(N/N=C/c1cc(Cl)ccc1O)c1ccc(Br)cc1	-	112	-	-	100	-
COC(=O)[C@H]1C[C@H]1[C@@H](NC(=O)c1ccc[nH]1)c1ccccc1	0	0	0	0	0	0
CCN1/C(=N\N)c2cccc3cccc1c23	0	0	0	0	0	0
O=C(NNC(=O)C(c1ccccc1)c1ccccc1)c1cccs1	0	0	0	0	0	0
SMILES	T cruzi inh	Beta cell apopt	UPR CHOP act	XBP1 UPR activ	CSC inhib	Mdm2-MdmX inh
O=Nc1c(-c2cccc([N+](=O)[O-])c2)nc2ncccn12	0	0	131	0	0	0
CCc1ccc(Nc2cc(C)nc3ncnn23)cc1	0	0	0	0	0	0
O=C(c1cnn2c(C(F)F)cc(-c3ccccc3)nc12)N1CCc2ccccc21	0	0	0	0	0	0
COc1cc(C2C3=C(Nc4nc(N)[nH]c(=O)c42)c2ccccc2C3=O)ccc1O (centres undefined)	0	0	0	0	0	0
Cc1nn2c(NCCCN(C)C)c3c(nc2c1-c1ccccc1)CCC3	69	0	0	0	-	0
COc1ccc(/C=C2\SC(=N)N(c3nccs3)C2=O)cc1OC	58	0	0	0	77	0
Cc1ccc(NC(=O)Nc2nnc(CSCCOc3ccc(Cl)cc3)s2)cc1	0	0	0	0	0	0
